The source made the active and inactive calls. No cut-off for these calls is given here.
Tests used:
Type in all cases: protein assay
[1] = molecular target: T1, Carbonic anhydrase (Bos taurus) (UniProt P00921+Q95323+P18915+Q3SZX4); test: Evaluated for the inhibition of carbonic anhydrase enzyme at 0.2 g/L concentration
In short: (§1)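 Potentiometric CO2-evolution assay tracked with a pCO2 electrode, 25 ± 0.1 °C, constant stirring, pH 7.0 (0.1 M phosphate buffer), 60 min. NaHCO3 aliquots (0.1 and 5.0 mL) were added to 30 mL buffer at min 2 and 14. CA solution (1.0 mL) was added just before the second bicarbonate addition. Inhibitor was present in the buffer from the assay start.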

[2] = molecular target: T1, Carbonic anhydrase (Bos taurus); test: Compound was evaluated for the inhibition of carbonic anhydrase enzyme at 1.0 g/L concentration; a=No inhibition detected; in short: as §1
[3] = molecular target: T1, Carbonic anhydrase (Bos taurus); test: Compound was evaluated for the inhibition of carbonic anhydrase enzyme at 1.5 g/L concentration; a=No inhibition detected; in short: as §1
[4] = molecular target: T1, Carbonic anhydrase (Bos taurus); test: Compound was evaluated for the inhibition of carbonic anhydrase enzyme at 0.2 g/L concentration; a=No inhibition detected; in short: as §1
[5] = molecular target: T1, Carbonic anhydrase (Bos taurus); test: Compound was evaluated for the inhibition of carbonic anhydrase enzyme at 2.0 g/L concentration; a=No inhibition detected; in short: as §1
[6] = molecular target: T1, Carbonic anhydrase (Bos taurus); test: Compound was evaluated for the inhibition of carbonic anhydrase enzyme at 0.5 g/L concentration; a=No inhibition detected; in short: as §1

Row | inhibition [1] | other results | SMILES
1 | 54.6% | – | COc1ccc(S(N)(=O)=O)cc1C(=O)N1CCN(CC(=O)NC(C)C)CC1
2 | 46.2% | – | COc1ccc(S(N)(=O)=O)cc1C(=O)N1CCN2CCCC2C1 (stereo not given)
3 | – | inhibition [2]: No inhibition; inhibition [3]: No inhibition; inhibition [4]: No inhibition; inhibition [5]: No inhibition; inhibition [6]: No inhibition | CCN1CCC[C@H]1CNC(=O)c1c(OC)c(Br)cc(Br)c1OC
4 | 37.9% | – | COc1ccc(S(N)(=O)=O)cc1CN1CCN(Cc2ccccc2)CC1
5 | 45.5% | – | COc1ccc(S(N)(=O)=O)cc1C(=O)N1CCN(CC(=O)N2CCCC2)CC1
6 | 36.4% | – | C=CCN1CCN(C(=O)c2cc(S(N)(=O)=O)ccc2OC)CC1
7 | 42.4% | – | CC[C@H](C)COc1ccc(S(N)(=O)=O)cc1C(=O)NC[C@@H]1CCCN1CC
8 | 39.4% | – | COc1ccc(S(N)(=O)=O)cc1C(=O)NCCN1CCCCC1
9 | 46.2% | – | CCC(C)CN1CCN(C(=O)c2cc(S(N)(=O)=O)ccc2OC)CC1 (stereo not given)
10 | 61.4% | – | COc1ccc(S(N)(=O)=O)cc1C(=O)N1CCN(Cc2cc(OC)c(OC)c(OC)c2)CC1
11 | 70.5% | – | COc1ccc(S(N)(=O)=O)cc1C(=O)N1CCN(Cc2ccc(S(N)(=O)=O)cc2)CC1
12 | 36.4% | – | COc1ccc(S(N)(=O)=O)cc1C(=O)N1CCN(CC(C)C)CC1
13 | 63.6% | – | COc1ccc(CN2CCN(C(=O)c3cc(S(N)(=O)=O)ccc3OC)CC2)cc1
14 | 45.5% | – | COc1ccc(S(N)(=O)=O)cc1C(=O)NCCCN1CCOCC1
15 | 66.7% | – | COc1cccc(CN2CCN(C(=O)c3cc(S(N)(=O)=O)ccc3OC)CC2)c1
16 | 51.5% | – | COc1ccc(S(N)(=O)=O)cc1C(=O)N1CCN(CC2CCCCC2)CC1
17 | 58.3% | – | COc1ccc(S(N)(=O)=O)cc1C(=O)N1CCN(Cc2ccccc2)CC1
18 | 68.9% | – | NS(=O)(=O)c1nc(C(=O)N2CCN(Cc3ccccc3)CC2)c[nH]1
19 | – | inhibition [2]: inactive; inhibition [3]: inactive; inhibition [4]: inactive; inhibition [5]: inactive; inhibition [6]: inactive | CCN1CCCC1CNC(=O)c1cc(S(=O)(=O)CC)ccc1OC (stereo not given)
20 | 41.7% | – | CC[C@H](C)COc1ccc(S(N)(=O)=O)cc1C(=O)NC[C@H]1CCCN1CC
21 | 30.3% | – | COc1ccc(S(N)(=O)=O)cc1C(=O)N1CCNCC1
22 | 39.4% | – | CCN1CCCC1CN(C)C(=O)c1cc(S(N)(=O)=O)ccc1OC (stereo not given)

— ChEMBL document CHEMBL1123218, “Synthesis and inhibitory activity on carbonic anhydrase of some new sulpiride analogues studied by means of a new method” (J Med Chem, 1986)
